Here are results for 29 compounds from ChEMBL document CHEMBL1145784, “Three dimensional pharmacophore modeling of human CYP17 inhibitors. Potential agents for prostate cancer therapy” (J Med Chem, 2003).

In experiment [1] the target is T1, Steroid 17-alpha-hydroxylase/17,20 lyase (Homo sapiens, UniProt P05093).
T1 sequence (P05093 whole entry): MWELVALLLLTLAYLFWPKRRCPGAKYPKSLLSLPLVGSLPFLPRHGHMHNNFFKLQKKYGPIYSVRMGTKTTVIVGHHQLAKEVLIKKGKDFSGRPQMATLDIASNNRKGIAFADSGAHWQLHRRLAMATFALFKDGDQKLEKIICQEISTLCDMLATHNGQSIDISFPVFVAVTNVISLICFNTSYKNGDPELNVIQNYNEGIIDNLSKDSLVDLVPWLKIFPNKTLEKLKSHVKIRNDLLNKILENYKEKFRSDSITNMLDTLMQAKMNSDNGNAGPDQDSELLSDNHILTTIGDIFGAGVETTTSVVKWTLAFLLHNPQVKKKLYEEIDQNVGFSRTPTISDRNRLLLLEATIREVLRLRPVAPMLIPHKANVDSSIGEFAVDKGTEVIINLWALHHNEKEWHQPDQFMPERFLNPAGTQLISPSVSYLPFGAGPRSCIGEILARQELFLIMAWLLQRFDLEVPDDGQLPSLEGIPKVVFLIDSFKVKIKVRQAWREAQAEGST
Kind of experiment: In vitro cytochrome P450 17A1 inhibition was assayed using the rapid acetic acid releasing assay (AARA), utilizing intact P450c17-expressing Escherichia coli or P450c17-LNCaP cells as the enzyme source. Summed up:
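Enzyme source was intact E. coli expressing P450c17 or P450c17-LNCaP cells. Substrate was [21-3H]-17α-hydroxypregnenolone, and CYP17 activity was read as tritiated acetic acid released by C-21 side-chain cleavage. Each compound was tested at five or more concentrations, in triplicate. IC50 was taken directly from plots of % inhibition versus concentration and reported as the mean of triplicate experiments.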

Experiment [2] addresses T1, Steroid 17-alpha-hydroxylase/17,20 lyase.
Experiment [3] shares this target. The experiment can be described thus: In vitro Cytochrome P450 17A1 inhibition in rapid acetic acid releasing assay (AARA) using intact P450c17-expressing Escherichia coli or P450c17-LNCaP cells as the enzyme source at 1 mM. The method in brief:
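Acetic acid releasing assay using intact P450c17-expressing E. coli or P450c17-LNCaP cells with [21-3H]-17α-hydroxypregnenolone as substrate. Activity was read as tritiated acetic acid formed from C-21 side-chain cleavage. Percent inhibition was recorded at a single inhibitor concentration of 1 mM.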

For `C[C@]12CCC3C(CC=C4C[C@@H](O)CC[C@@]43C)C1C/C(=N\O)C2` (some centres undefined), the IC50 in experiment [1] stood at 628 nM. That is a sub-micromolar value.
Still for that read-out and setting: the value for `C[C@]12CCC(=O)C=C1CCC1C2CC[C@]2(C)C(n3ccnc3)=CCC12` (some centres undefined) was 150 nM.
The same measure, in the same setting: the value for `C[C@]12CCC3C(CC=C4C[C@@H](O)CC[C@@]43C)C1CCC2C/C=N/O` (some centres undefined) was 450 nM; that for `C[C@]12CC[C@H](O)CC1=CCC1C2CC[C@]2(C)C(n3ccnn3)=CCC12` (some centres undefined) was 377 nM.
With `C[C@]12CC[C@H](O)CC1=CCC1C2CC[C@]2(C)C(n3cnnn3)=CCC12` (some centres undefined), the IC50 in experiment [1] was determined as 2600 nM.
Take `Clc1ccc(COC(Cn2ccnc2)c2ccc(Cl)cc2Cl)cc1` (centres undefined) [ECONAZOLE]: in experiment [2], the affinity corresponds to a Ki of 325 nM.
Same read-out and setting: as for `Clc1ccc(C(Cn2ccnc2)OCc2ccsc2Cl)c(Cl)c1` (centres undefined) [TIOCONAZOLE], the figure is 505 nM.
For `C[C@]12CCC(=O)C=C1CCC1C2CC[C@]2(C)C(c3ccno3)=CCC12` (some centres undefined), in experiment [1], inhibition was half-maximal at 1000 nM (IC50).
Regarding `c1ccc(-c2ccc(C(c3ccccc3)n3ccnc3)cc2)cc1` (centres undefined) [BIFONAZOLE], the Ki in experiment [2] was determined as 56.5 nM.
In the case of `CS(=O)(=O)Nc1cc(Cc2cc(NS(C)(=O)=O)cc(C(F)(F)F)c2)cc(C(F)(F)F)c1`, the inhibition at 1000 µM in experiment [3] is roughly 25%.
`C[C@]12CC[C@H](O)CC1=CC[C@@H]1[C@@H]2CC[C@]2(C)C(c3cccnc3)=CC[C@@H]12` [ABIRATERONE] showed an IC50 in experiment [1] of 800 nM.
Still for that read-out and setting: as for `CCC(=O)O[C@H]1CC[C@H]2[C@@H]3CCC4=CC(=O)CC[C@]4(C)[C@H]3CC[C@]12C` [TESTOSTERONE PROPIONATE], the figure is 56 nM; as for `CC(=O)O[C@H]1CCC2C3C=CC4=CC(=O)C=C[C@]4(C)C3CC[C@@]21C` (some centres undefined), 660 nM.
Still for that read-out and setting: as for `C[C@]12CCC(=O)C=C1CCC1C2CC[C@]2(C)C(n3cncn3)=CCC12` (some centres undefined), the figure is 1200 nM; as for `C[C@]12CC[C@H](O)CC1=CCC1C2CC[C@]2(C)/C(=N/NC(N)=O)CCC12` (some centres undefined) [NRB 03731], 178 nM; as for `C[C@]12CC[C@H](O)CC1=CCC1C2CC[C@]2(C)C(n3cncn3)=CCC12` (some centres undefined), 800 nM.
The same measure, in the same setting: the value for `C[C@]12CC[C@H](O)CC1=CCC1C2CC[C@]2(C)C(n3nccn3)=CCC12` (some centres undefined) was 3700 nM.
Regarding `C[C@]12CC[C@H](O)CC1=CCC1C2CC[C@]2(C)C(=N/N)/C(=N/O)CC12` (some centres undefined), in experiment [1], half-maximal inhibition (IC50) was put at 5900 nM.
The same measure, in the same setting: as for `C[C@]12CC[C@@H](O)CC1=CC[C@@H]1[C@@H]2CC[C@]2(C)C(=C/C=N/O)CC[C@@H]12`, the figure is 320 nM.
The same measure, in the same setting: the value for `C=C1C[C@@]2(C)C(=CC1=O)CCC1C2CC[C@@]2(C)C1CC[C@]2(C)OC(C)=O` (some centres undefined) was 562 nM; that for `C[C@]12CC[C@H](O)CC1=CCC1C2CC[C@]2(C)C(n3ncnn3)=CCC12` (some centres undefined) was 1400 nM; that for `C[C@]12CC[C@H](O)CC1=CCC1C2CC[C@@]2(C)C1CC[C@H]2c1ccncn1` (some centres undefined) was 225 nM.
In experiment [1], `CC(CCC(=O)OC1CC2CC=CC1C2)[C@H]1CCC2C3CC=C4C[C@@H](O)CC[C@]4(C)C3CCC21` (some centres undefined) returned a 50% inhibitory concentration (IC50) of 617 nM.
`Clc1ccc(COC(Cn2ccnc2)c2ccc(Cl)cc2Cl)c(Cl)c1` (centres undefined) [MICONAZOLE] had a Ki in experiment [2] of 243 nM.
For `C[C@]12CCC(=O)C=C1CCC1C2CC[C@]2(C)C(n3cnc4ccccc43)=CCC12` (some centres undefined), it took 915 nM to reach half-maximal inhibition in experiment [1] (IC50).
In turn, `C[C@]12CC[C@H](O)CC1=CCC1C2CC[C@]2(C)C(c3cncnc3)=CCC12` (some centres undefined) registered an IC50 in experiment [1] of 500 nM. This IC50 lies about 1.8-fold lower than the previous one.
In turn, `C[C@]12CCC(=O)C=C1CCC1C2CC[C@]2(C)C(n3ccnn3)=CCC12` (some centres undefined) registered an IC50 in experiment [1] of 387 nM.
The same measure, in the same setting: as for `C/C(=N/O)C1=CC=C2[C@@H]3CCC4=CC(=O)CC[C@]4(C)[C@H]3CC[C@]12C`, the figure is 1700 nM; as for `C/C(=N/O)[C@@]1(O)CC[C@H]2[C@@H]3CC=C4C[C@@H](O)CC[C@]4(C)[C@H]3CC[C@@]21C`, 12000 nM.

Broadly, the IC50 is the concentration that gives 50% inhibition. Low values mean greater potency in that assay, high ones weaker potency in that assay. As a reminder, the Ki is a measure of affinity in units of concentration, obtained from inhibition or displacement. In general, inhibition refers to the percentage by which the read-out fell short of the control.
